High-throughput results deposited in PubChem BioAssay by Johns Hopkins Ion Channel Center.
Most compounds without a hit are left out; they make up all but 3.7% or so of the library.
KCNK9 block: KCNK9 potassium channel inhibitors, primary screen, HEK293 cells, thallium flux | FluxOR thallium flux fluorescence; active compounds read low | Potassium channel subfamily K member 9 (Homo sapiens), Q9NPC2 | actives 1.2% (n = 310,000) | B-score at 10 µM;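 active means ratio B-score over 3 SD below the library mean, with starting fluorescence within 5 SD of its mean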;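 further: negative B-score means less thallium flux so channel inhibition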
hERG protect: hERG rescue from dofetilide block, primary screen, cell-based, CHO-hERG, FluxOR thallium flux, dofetilide IC70; actives 0.51% (n = 310,000); Voltage-gated inwardly rectifying potassium channel KCNH2 (Homo sapiens), Q12809; activation (rescue from dofetilide block), less the hit threshold, % at 10 µM; dofetilide IC70 present; AID 1511, 2009;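 active means activation above the mean of controls blocked by dofetilide plus 5 SD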;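 further: thallium influx through hERG after potassium depolarization seen as dye fluorescence rise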
KCNQ1 act: potentiators or activators of KCNQ1 channel, primary screen, cell-based, thallium flux, high-throughput. B-score at 10 µM. CHO-K1 KCNQ1, thallium flux FluxOR fluorescence; active compounds read high. actives 0.35% (n = 310,000). Potassium voltage-gated channel subfamily KQT member 1 (Homo sapiens), P51787;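 active means fluorescence ratio B-score, a plate-corrected score, at least three library SD, with initial intensity B-score within 5 SD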
Target sequence (P51787 whole entry, looked up): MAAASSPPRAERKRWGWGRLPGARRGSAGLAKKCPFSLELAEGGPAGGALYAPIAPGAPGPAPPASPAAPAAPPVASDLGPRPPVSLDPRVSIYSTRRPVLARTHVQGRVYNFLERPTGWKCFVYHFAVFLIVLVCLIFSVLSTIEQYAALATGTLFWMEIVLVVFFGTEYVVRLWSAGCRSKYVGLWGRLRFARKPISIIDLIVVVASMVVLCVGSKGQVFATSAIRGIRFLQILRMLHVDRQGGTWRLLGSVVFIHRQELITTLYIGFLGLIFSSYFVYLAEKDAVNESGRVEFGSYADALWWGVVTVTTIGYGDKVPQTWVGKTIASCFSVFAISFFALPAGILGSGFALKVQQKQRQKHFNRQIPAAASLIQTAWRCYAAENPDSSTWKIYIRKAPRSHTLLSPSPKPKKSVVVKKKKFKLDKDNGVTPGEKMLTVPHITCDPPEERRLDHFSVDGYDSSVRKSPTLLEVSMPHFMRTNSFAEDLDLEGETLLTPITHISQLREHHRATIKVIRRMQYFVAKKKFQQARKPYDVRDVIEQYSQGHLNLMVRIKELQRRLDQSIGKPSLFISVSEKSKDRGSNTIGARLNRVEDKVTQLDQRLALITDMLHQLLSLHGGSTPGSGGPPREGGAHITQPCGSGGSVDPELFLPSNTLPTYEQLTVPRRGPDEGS
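Material: CHO-K1 cells stably expressing KCNQ1. Medium: assay buffer for compound exposure, DMSO matched across wells. Reagent: K+/Tl+ depolarizing stimulus. Compound dosing: single-concentration screen. Times: 37 °C overnight plating, 90-min dark dye load, 20-min compound pretreatment. Technique: FluxOR Tl+ flux fluorescence.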
KCNQ1 inh: inhibitors of human KCNQ1 channel, primary screen, cell-based, thallium flux, high-throughput | Potassium voltage-gated channel subfamily KQT member 1 (Homo sapiens), P51787 | CHO-K1 KCNQ1, FluxOR thallium flux fluorescence; active compounds read high | B-score at 10 µM | actives 1.3% (n = 310,000) | AID 2642, 2010;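 active means compounds whose thallium flux B-score, printed positive for inhibition, exceeds three library SD while starting fluorescence stays within three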;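 further: channel opened by potassium depolarization with thallium stimulus after 20 min compound exposure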
Kir21 block: inhibitors of mouse Kir2.1 inward-rectifier potassium channel; Inward rectifier potassium channel 2 (Mus musculus), P35561; HEK293-Kir2.1, FluxOR thallium flux fluorescence; active compounds read low; B-score at 10 µM; actives 0.85% (n = 310,000);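 active means fluorescence ratio B-score at or below minus 3 SD of library scores, with starting-brightness B-score within 2 SD, cut at about -4.2 in these data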;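 further: channel flux triggered by added potassium and thallium sulfate stimulus; B-score of peak minus minimum fluorescence over baseline after thallium stimulus; more negative B-score means stronger Kir2.1 block with less thallium influx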
KCNK3 inh: human KCNK3 channel inhibitors, primary screen, CHO cells, FluxOR thallium flux, B-score; B-score at 10 µM; actives 0.84% (n = 340,000); Potassium channel subfamily K member 3 (Homo sapiens), O14649; AID 602410, 2012; FluxOR fluorescence; active compounds read low;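 active means B-score under library mean minus 4 SD, starting fluorescence ratio at most library mean plus 5 SD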;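 further: more negative B-score means stronger inhibition of thallium flux through KCNK3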
Each line names hits and unclear results; the compound was inactive in the other large screens.

O=C(CNc1cccc(C(F)(F)F)c1)Nc1cccc(S(=O)(=O)N2CCCC2)c1	KCNK3 inh -9.3 (no result: KCNK9 block, hERG protect, KCNQ1 act, KCNQ1 inh, Kir21 block)
Cc1ccc(S(=O)(=O)N2CCN(C(=O)COC(=O)CC(C)c3ccccc3)CC2)c(C)c1 (stereo unspecified)	none (no result: KCNK9 block, hERG protect, KCNQ1 act, KCNQ1 inh, Kir21 block)
O=C(Nc1ncc(Cc2cccc(Cl)c2)s1)c1cccs1	KCNK9 block -6.7
CCCc1nc2ccccc2c(C(=O)OCC(=O)N2CCc3ccccc32)c1CC	KCNK9 block -6.6
COc1cc(OC)cc(C(=O)NC(=S)N(Cc2ccccc2)C(C)C)c1	hERG protect 17, KCNQ1 act 27
CSc1ccc(C2NN=C(c3ccccc3)S2)cc1 (stereo unspecified)	hERG protect 15
N#C/C(=C\c1c(Oc2ccc(Cl)cc2)nc2ccccn2c1=O)C(=O)NC1CCS(=O)(=O)C1 (stereo unspecified)	Kir21 block -4.43
CN(C)CCCN(C(=O)c1sc2ccccc2c1Cl)c1nc2ccc(F)cc2s1	none
CCn1c2ccccc2c2cc(NC(=O)c3cccc(OC)c3OC)ccc21	none
COc1cccc(/C=N/Nc2ccc(C(=O)O)cc2)c1O	hERG protect 5.5
CCCCc1n[nH]c(=S)n1Cc1ccc(Cl)cc1	KCNK9 block -10
CCCCOC(=S)NC(=O)c1sc2ccccc2c1Cl	hERG protect 31.2, KCNQ1 act 53
CC1(N=Cc2cc(Cl)ccc2O)COP(=O)(Nc2ccccc2)OC1 (stereo unspecified)	none (no result: KCNK9 block, hERG protect, KCNQ1 act, KCNQ1 inh, Kir21 block)
CCOC(=O)[C@H]1[C@H]2COc3ccccc3[C@@H]2N2C(=O)c3c(C)cc(C)cc3NC(=O)[C@@]12C	none (no result: KCNK9 block, hERG protect, KCNQ1 act, KCNQ1 inh, Kir21 block)
CCc1cc(=O)oc2cc(C)cc(OCC(=O)N3CCC(C(=O)O)CC3)c12	none
COC(=O)C1CCN(S(=O)(=O)c2cc3c4c(c2)CCN4C(=O)CC3)CC1	none
CCn1nc(C)cc1-c1nnc(Sc2ncc([N+](=O)[O-])s2)n1C	KCNQ1 inh 11
C=CCN1C(=O)CSc2ccc(C(=O)NCc3cccs3)cc21	hERG protect 46.5
N=C1/C(=C\c2ccc(-c3cccc(Cl)c3)o2)C(=O)N=C2SC=C(c3ccccc3)N12	KCNQ1 act 8
COc1cc2c(cc1OC)C(c1cccc(OC)c1OC)CC(=O)N2 (stereo unspecified)	none
Cc1cccc(NS(=O)(=O)c2c(C)noc2C)c1	none
COCCn1c(SCC(=O)Nc2nc(C)c(Cl)cc2Cl)nc2ccccc21	Kir21 block -6.29
CC1=NC(C)(C)CC2CCC(O)C12 (stereo unspecified)	none (no result: KCNK9 block, hERG protect, KCNQ1 act, KCNQ1 inh, Kir21 block)
N#Cc1cccc(S(=O)(=O)NNC(=O)C23CC4CC(CC(C4)C2)C3)c1	none (no result: KCNK9 block, hERG protect, KCNQ1 act, KCNQ1 inh, Kir21 block)
CCC(C)[C@@H](CN)NCC1(c2ccccc2)CC1 (stereo partly specified)	none (no result: KCNK9 block, hERG protect, KCNQ1 act, KCNQ1 inh, Kir21 block)
CC(=O)c1ccc(NC(=S)NC(=O)c2c(Cl)c(C)nn2C)cc1	KCNQ1 act 11
COc1ccc(CCNCC(O)COc2cccc(Br)c2)cc1 (stereo unspecified)	Kir21 block -8.7
O=C(Oc1ccc(=O)n(-c2ccccc2)n1)c1ccc(Cl)cc1	Kir21 block -4.34
O=c1c2ccccc2nc(SCc2ccc([N+](=O)[O-])cc2)n1-c1ccccc1	KCNK9 block -7.7
CCOc1ccc2nc(/N=C/c3c(C)[nH]n(-c4ccc(C)cc4)c3=O)sc2c1	hERG protect 70.7, KCNQ1 act 40
COc1ccc(-c2nc(CS(=O)CC(=O)NCc3ccc(F)cc3)c(C)o2)cc1 (stereo unspecified)	none
CCCCn1c(NC(=O)c2ccc(Br)o2)c(S(=O)(=O)c2ccccc2)c2nc3ccccc3nc21	KCNQ1 inh 12
Cc1onc(-c2ccccc2Cl)c1C(=O)Nc1nnc(-c2ccc(Cl)cc2Cl)s1	KCNQ1 inh 8
COc1cccc(OC)c1OCCOCCN1CCN(C)CC1	hERG protect 18.6, KCNQ1 act 19
CCOc1cc(/C=C(\C#N)C(=O)Nc2cccc(C(=O)O)c2)cc(Br)c1OC(=O)c1ccc(OC)cc1	Kir21 block -5.35
COc1ccccc1C(=O)NNC(=O)C(=O)NC1CCCCC1	hERG protect 21, KCNQ1 act 20
CNC[C@@H]1Oc2ccc(NS(=O)(=O)c3ccc(OC)cc3)cc2CC(=O)N([C@H](C)CO)C[C@@H]1C	none (no result: KCNK9 block, hERG protect, KCNQ1 act, KCNQ1 inh, Kir21 block)
O=C/C=C/c1c(-c2ccccc2)cc2oc3ccccc3cc1-2	none
C=CCNc1nc(-c2cc3ccccc3o2)cs1	none
CCC(=O)NC(Nc1ncc(C)s1)(C(=O)OC)C(F)(F)F (stereo unspecified)	none
CSC(=S)N/N=C/c1ccccc1	hERG protect 10.6, KCNQ1 act 35
COc1ccc(OCC(NS(=O)(=O)c2ccc(-n3cnnn3)cc2)C(C)C)cc1 (stereo unspecified)	none
COCCN(Cc1ccc(F)cc1)C(=O)c1cc2ccccc2oc1=O	none
O=C(Nc1ccc(Nc2ccncc2)cc1)c1ccc(Nc2ccnc3ccc([N+](=O)[O-])cc23)cc1[N+](=O)[O-]	hERG protect 13.2
COc1ccc(C2(CNC(=O)c3ccccc3)CCCC2)cc1OC	none
CCCCn1nnc(NC(=S)NC(=O)c2ccc(OCC)c([N+](=O)[O-])c2)n1	none
C#Cc1ccc(CN2CCCC(C(=O)Nc3ccccc3Oc3cccnc3)C2)cc1 (stereo unspecified)	Kir21 block -5.1
Cc1cc(C)cc(NC(=S)N(Cc2ccc(Br)cc2)Cc2ccc(C(=O)O)cc2)c1	KCNK9 block -7.4
COc1c2c(cc3oc(CO[C@@H]4O[C@H](CO)[C@@H](O)[C@H](O)[C@H]4O)cc(=O)c13)O[C@H](C(C)(C)O)C2	none (no result: KCNK9 block, hERG protect, KCNQ1 act, KCNQ1 inh, Kir21 block)
C[C@H]1CN([C@@H](C)CO)C(=O)c2cccc(NS(=O)(=O)c3ccc(Cl)cc3)c2O[C@@H]1CN(C)CC1CCCCC1	none (no result: KCNK9 block, hERG protect, KCNQ1 act, KCNQ1 inh, Kir21 block)
O=C(NC(=S)N1CCc2ccccc21)c1ccccc1Cl	hERG protect 31, KCNQ1 act 24
Cc1ccc(-c2c(=O)n(O)c3ccccc3[n+]2[O-])cc1	KCNQ1 act 17
COc1ccc(S(=O)(=O)N2CCCc3ccccc32)cc1[N+](=O)[O-]	none
O=C(Nc1ccc(S(=O)(=O)N2CCCCC2)cc1)c1ccc(CN2CCc3ccccc3C2)cc1	KCNQ1 inh 6
COc1ccc(CN2C(=NC(=O)C3CC3)SC3CS(=O)(=O)CC32)cc1 (stereo unspecified)	none
COC(=O)c1cc(=O)n(Cc2ccc(OC)c(OC)c2)c(=Nc2ccc(F)cc2)s1	KCNQ1 inh 6
CCOC(=O)C1=C(C)NC(SC)=C(C#N)C1CC(C)C (stereo unspecified)	Kir21 block -7.1
CCOC(=O)Oc1ccc(/C=C2\N=C(C)OC2=O)cc1	none
Cc1ccc(NC(=O)CN(C)C(=O)CSc2nc3ccccc3c(=O)n2Cc2ccco2)cc1	none
